Source: PubChem (Sanford-Burnham Center for Chemical Genomics)
These entries were drawn from the full list.
Apaf-1 act = activators of human Apaf-1 apoptosome; O14727; Apaf-1 apoptosome caspase-3 activation, DEVD-Rh110 fluorescence; stronger effect = lower value; activity change, negative = activation, % at 20 µM; hit rate 0.31% among 330,000;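 active = activity change at or below -40% at 20 µM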
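Material: biochemical Apaf-1 apoptosome reconstitution; Medium: 20 mM HEPES buffer, pH 7.5, containing CHAPS and BSA; Reagent: dATP, cytochrome c, and (Z-DEVD)2-Rh110 caspase-3 substrate; Times: 30 min preincubation, 50 min reaction, room temperature; Signal: Rh110 fluorescence, excitation 480 nm, emission 540 nm; Measure: Caspase-3 activity via Apaf-1.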
* marks the source's active call; other numbers are inactive results.

SMILES | Apaf-1 act
C#CCOCCOCCOCCNc1nc(N2CCN(C(=O)[C@H]([C@@H](C)CC)n3cc([C@@H](N)CC(C)C)nn3)CC2)nc(N2CCN(C(=O)[C@H](Cc3cc4ccccc4[nH]3)n3cc([C@@H](N)Cc4ccc(O)cc4)nn3)CC2)n1 | 56
NS(=O)(=O)c1ccc(NC2=CC(=O)C(=O)c3ccccc32)cc1 | 95
CC(=O)[C@]1(O)Cc2c(O)c3c(c(O)c2[C@@H](O[C@H]2C[C@H](N)[C@H](O)[C@H](C)O2)C1)C(=O)c1ccccc1C3=O | 47
Cc1[nH][nH]c(=O)c1C(c1ccc(-c2ccc(F)cc2)o1)c1c(C)[nH][nH]c1=O | 72
C#CCOCCOCCOCCNc1nc(N2CCN(C(=O)[C@H](CCCCN)n3cc([C@@H](N)CC(N)=O)nn3)CC2)nc(N2CCN(C(=O)[C@H](CCCCN)n3cc([C@@H](N)CC(N)=O)nn3)CC2)n1 | 55
CC(C)[C@H](CO)Nc1nc(Nc2ccc(Cl)c(C(=O)O)c2)c2ncn(C(C)C)c2n1 | 44
CCCN(CC(=O)Nc1ccccc1C)C(=O)C1CC(=O)N(c2ccccc2C(C)CC)C1 (stereo not given) | 48
Nc1ccn([C@H]2C[C@H](O)[C@@H](CO)O2)c(=O)n1 | -6
NC(=O)[C@H](Cc1cc2ccccc2s1)NC(=O)[C@@H]1CC2(CC(c3cccc(NC(=O)[C@@H]4CCC(=O)N4)c3)=NO2)CN1C(=O)/C=C/c1c(F)cccc1Cl (stereo not given in full) | 47
CCN1CCN(Cc2ccc(NC(=O)c3ccc(C)c(NC(=O)c4cc(-c5ccc(Br)cc5)n[nH]4)c3)cc2C(F)(F)F)CC1 | 45
CCN(CC)C(=O)[C@H]1C[C@H](CC(=O)NCc2cccc(C(F)(F)F)c2)C(=O)N2CCc3c([nH]c4ccc(Cl)cc34)[C@]12C | 46
C=CCNC(C(=O)Nc1cccc(OC)c1)c1ccccc1 (stereo not given) | 43
Nc1nn2c(-c3ccccc3)cc(=O)[nH]c2c1N=Nc1ccc(O)cc1 | 41
COc1cc(/C=N/N=C(N)N)ccc1OCc1ccc(Cl)cc1 | 40
O=C(/C=C/c1ccco1)c1ccc(NC(=O)C23CC4CC(CC(C4)C2)C3)cc1 | 45
CC(=O)N1CCc2c(sc(NC(=O)C3CC3)c2-c2nc3ccccc3s2)C1 | 72
CCOC(=O)c1c(CN(C)C)n(C)c2c(O)c(N=NC(N)=O)c3ccc(Br)cc3c12 | 95
CC1=NN(c2ccc(C)cc2)C(=O)/C1=C\c1ccc(Br)s1 | 89
CC(NC(=O)CC1CCCCC1)c1ccccc1 (stereo not given) | -109*
COCCNC(=O)c1c(N)n(CCCn2ccnc2)c2nc3ccccc3nc12 | 94
C=CCn1c(SCC(=O)Nc2sccc2C(N)=O)nc2sc(CC)cc2c1=O | 42
COc1ccc(NS(=O)(=O)c2cccc(C(=O)N/N=C/c3cn(-c4ccccc4)nc3-c3ccc(OC)cc3)c2)cc1 | -45*
CCN1CCN(S(=O)(=O)c2ccc(Cl)c(C(=O)N(C)Cc3cccc(Cl)c3Cl)c2)CC1 | 43
CCOC(=O)c1c(CSC(=N)N)n(-c2ccc(C)cc2)c2cc(Br)c(OC(C)=O)cc12 | 46
CCCCn1c2ccccc2c2nnc(SCC(=O)NC3=NN=C(c4ccccc4)CS3)nc21 | -69*
SMILES | Apaf-1 act
O=C(Nc1ccc(N2CCCC2)cc1)C(Cl)c1ccccc1 (stereo not given) | 65
Clc1ccc2nsnc2c1NC1=NCCN1 | -7
CC1=NN(c2cccc(Cl)c2)C(=O)C1 | 75
CCN1CCCC1CNC(=O)C1CCN(Cc2nc(-c3cccc(Br)c3)oc2C)CC1 (stereo not given) | -90*
NS(=O)(=O)c1ccc(CCNC(=O)CCS(=O)(=O)c2ccc(Br)cc2)cc1 | -214*
N#C[C@@H]1[C@@H]2C(=O)N(c3ccc4c(c3)OCCO4)C(=O)[C@@H]2C2c3ccccc3C=CN21 (stereo not given in full) | 78
NC1(C#Cc2ccc3c(=O)c4ccccc4sc3c2)CCCCC1 | 60
O=C(Cn1nc(-c2ccccc2Cl)ccc1=O)Nc1ccccc1-c1ccccc1 | 56
CC/C(=C(/CC)c1ccc(O)cc1)c1ccc(O)cc1 | -151*
O=C(NCCc1c[nH]c2ccccc12)OCCSS(=O)(=O)O | -93*
O=C(NC(Cc1ccc2c(c1)OCO2)C(=O)NC(Cc1ccccc1)C(=O)O)c1ccccc1 (stereo not given) | -42*
CSCCC(NC(=O)c1ccccc1Br)C(=O)N1CCN(C(C)=O)CC1 (stereo not given) | 48
CCCOc1ccc(C2C(C(=O)c3ccco3)=C(O)C(=O)N2CCN2CCOCC2)cc1OC (stereo not given) | -492*
Cc1[nH][nH]c(=O)c1C(c1ccc(-c2ccc(Cl)c(Cl)c2)o1)c1c(C)[nH][nH]c1=O | 79
CCCCCCN(C(=O)CCCCCN1C(=O)NC(c2ccc(-c3ccccc3)cc2)C(C(=O)OCc2ccccc2)=C1C)C(C(=O)NCCCC)c1cccc(C(=O)OC)c1 (stereo not given) | 79
CCCCN1CC[C@H]2C=CC[C@@H](C(=O)N3CCOCC3)[C@H]2C1=O | -437*
O=C(CCS(=O)(=O)c1ccc(Br)cc1)N1CCCCCC1 | -283*
